A short description of series [1]: Stability in human liver microsomes assessed as compound remaining after 30 mins. The class given is ADME, Microsome. The following applies: read-out: Stability.
Series [2] has as its target T1, Nuclear factor erythroid 2-related factor 2 (Mus musculus) (UniProt Q60795).
T1 sequence (whole entry): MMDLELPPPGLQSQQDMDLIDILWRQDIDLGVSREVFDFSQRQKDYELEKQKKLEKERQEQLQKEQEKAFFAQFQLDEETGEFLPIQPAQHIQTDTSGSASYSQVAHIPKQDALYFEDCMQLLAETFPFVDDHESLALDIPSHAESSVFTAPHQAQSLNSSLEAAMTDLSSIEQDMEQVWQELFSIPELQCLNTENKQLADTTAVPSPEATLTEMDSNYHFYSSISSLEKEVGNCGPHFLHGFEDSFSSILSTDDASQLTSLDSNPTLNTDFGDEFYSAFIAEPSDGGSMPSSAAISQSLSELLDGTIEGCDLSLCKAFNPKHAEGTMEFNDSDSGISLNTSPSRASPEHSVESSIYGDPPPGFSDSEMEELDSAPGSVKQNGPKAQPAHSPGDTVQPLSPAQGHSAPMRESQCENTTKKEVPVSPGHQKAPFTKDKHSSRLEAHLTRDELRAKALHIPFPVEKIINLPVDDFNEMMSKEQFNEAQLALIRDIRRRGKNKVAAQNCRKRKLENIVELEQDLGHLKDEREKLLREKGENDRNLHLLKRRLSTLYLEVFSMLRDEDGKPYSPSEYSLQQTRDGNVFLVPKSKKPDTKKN
In words: Activation of NRF2 in mouse BV2 cells upregulation of SOD1 protein expression incubated for 6 hrs by Western blot analysis. The class given is cell-based. The essentials: (§1)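 BV-2 cells washed in ice-cold PBS and lysed on ice for 40 min in RIPA buffer with protease inhibitors. Nuclear fractions prepared separately. 10 μg protein run on SDS-PAGE and blotted to PVDF. Membranes blocked in 5% skim milk/TBST and probed overnight at 4 °C for Nrf2, HO-1, GCLM or SOD1. HRP secondary with ECL detection. Band densities normalised to Lamin B1 or β-actin.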

The target in series [3] is T1, Nuclear factor erythroid 2-related factor 2 (Mus musculus). Description: Activation of NRF2 in mouse BV2 cells assessed as increase in GCLM mRNA level at 0.1 to 10 uM incubated for 8 hrs by qRT-PCR analysis. The format is cell-based. The essentials: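 BV-2 microglia grown in RPMI 1640 with 10% FBS, 2.05 mM L-glutamine and penicillin-streptomycin at 37 °C, 5% CO2. Cells exposed to a range of compound concentrations for 8 h. Ho-1 or Gclm mRNA measured by qRT-PCR and expressed relative to untreated control. Means ± SEM, one-way ANOVA with Dunnett's test.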

Series [4] deals with BV-2. In words: Cytotoxicity against mouse BV2 cells assessed as reduction in cell viability upto 10 uM incubated for 24 hrs by WST assay. The class given is cell-based. Particulars: bv-2, 24 h. The essentials:
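BV-2 cells incubated with compound concentrations up to 10 µM for 24 h at 37 °C. Ez-Cytox WST reagent added for 1 h and formazan absorbance read at 450 nm.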

A short description of series [5]: Stability in rat plasma assessed as compound remaining after 30 mins. The format is ADME, cell-free. Particulars: read-out: Stability.
Series [6] concerns Mus musculus. Description: Cognition enhancing effect in C57BL/6 mouse model of scopolamine-induced amnesia assessed as increase in latency to enter dark room at 30 mg/kg, po administered for 5 days and measured on day 5 after 30 mins of scopolamine stimulation by passive avoidance test relative to control. The class given is functional. Summed up: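 Male C57BL/6N mice given 30 mg/kg/day compound in saline orally for 5 days. Scopolamine 1 mg/kg i.p. given on day 4, 30 min before the acquisition trial. Step-through latency recorded in the passive avoidance test.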

Series [7] has as its target T1, Nuclear factor erythroid 2-related factor 2 (Mus musculus). Description: Activation of NRF2 in mouse BV2 cells assessed as increase in HO1 protein expression at 10 uM incubated for 12 hrs by Western blot analysis. The class given is cell-based. Summed up: as §1
Series [8] has as its target CYP2C19 (Homo sapiens, UniProt P33261). In words: Inhibition of CYP2C19 (unknown origin) assessed as remaining activity relative to control. The format is ADME.
In series [9] the target is T2, CYP1A2 (Homo sapiens, UniProt P05177).
T2 sequence (P05177 whole entry): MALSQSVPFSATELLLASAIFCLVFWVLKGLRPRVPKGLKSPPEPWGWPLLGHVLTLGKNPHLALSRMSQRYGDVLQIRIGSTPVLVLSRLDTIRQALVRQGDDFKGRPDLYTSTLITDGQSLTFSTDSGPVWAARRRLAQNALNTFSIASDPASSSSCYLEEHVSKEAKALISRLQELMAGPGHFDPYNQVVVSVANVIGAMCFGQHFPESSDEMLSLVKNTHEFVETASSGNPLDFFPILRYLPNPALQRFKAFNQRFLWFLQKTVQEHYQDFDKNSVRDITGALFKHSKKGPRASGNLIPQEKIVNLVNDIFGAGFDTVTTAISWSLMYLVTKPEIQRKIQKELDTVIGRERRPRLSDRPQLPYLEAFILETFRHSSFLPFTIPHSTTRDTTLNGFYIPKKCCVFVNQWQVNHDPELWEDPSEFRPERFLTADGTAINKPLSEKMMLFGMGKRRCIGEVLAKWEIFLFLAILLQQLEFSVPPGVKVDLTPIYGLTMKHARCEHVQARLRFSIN
Description: Inhibition of CYP1A2 (unknown origin) assessed as remaining activity relative to control. The format is ADME.

For series [10], the target named is T1, Nuclear factor erythroid 2-related factor 2 (Mus musculus). Description: Activation of NRF2 in mouse BV2 cells assessed as inhibition of LPS-stimulated NO production preincubated for 6 hrs followed by LPS stimulation for 24 hrs by Griess reagent-based assay. The format is cell-based. The essentials: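 BV-2 cells pretreated with a range of compound concentrations for 6 h, then stimulated with 1 µg/mL LPS for 24 h. Medium nitrite measured by Griess reaction (sulfanilamide/phosphoric acid, then NED, 5 min each at room temperature in the dark). Absorbance at 540 nm read against a nitrite standard curve.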

Series [11] has the same target. Description: Activation of NRF2 in mouse BV2 cells assessed reduction in LPS-stimulated IL-6 level preincubated for 3 hrs followed by LPS stimulation for 24 hrs by ELISA. The class given is cell-based. The essentials: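 BV-2 cells pre-incubated with a range of compound concentrations for 3 h, then stimulated with 0.2 μg/mL LPS for 24 h. TNF-α or IL-6 in the culture medium quantified by sandwich ELISA kits. Compared with LPS-treated control by one-way ANOVA with Dunnett's test.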

The target is the same in series [12]. Description: Activation of NRF2 in mouse BV2 cells assessed as inhibition of LPS-stimulated iNOS expression at 10 uM preincubated for 3 hrs followed by LPS stimulation for 24 hrs by Western blot analysis relative to control. The format is cell-based. More on the design: scale not given: the % may be the effect or the level left. Summed up: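 LPS-stimulated BV-2 cells pretreated with compound for 3 h. iNOS immunoblot (1:500) on 10 μg RIPA lysate protein, detected by ECL. Densities normalised to β-actin or Lamin B1 and compared with LPS-treated control.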

Series [13] has the same target. In words: Activation of NRF2 in mouse BV2 cells assessed as increase in nuclear NRF2 level incubated for 6 hrs by Western blot analysis. The class given is cell-based. The essentials:
as §1

For series [14], the target named is CYP3A4 (Homo sapiens, UniProt P08684). Description: Inhibition of CYP3A4 (unknown origin) assessed as remaining activity relative to control. The class given is ADME.
Sequence of CYP3A4 (P08684 whole entry): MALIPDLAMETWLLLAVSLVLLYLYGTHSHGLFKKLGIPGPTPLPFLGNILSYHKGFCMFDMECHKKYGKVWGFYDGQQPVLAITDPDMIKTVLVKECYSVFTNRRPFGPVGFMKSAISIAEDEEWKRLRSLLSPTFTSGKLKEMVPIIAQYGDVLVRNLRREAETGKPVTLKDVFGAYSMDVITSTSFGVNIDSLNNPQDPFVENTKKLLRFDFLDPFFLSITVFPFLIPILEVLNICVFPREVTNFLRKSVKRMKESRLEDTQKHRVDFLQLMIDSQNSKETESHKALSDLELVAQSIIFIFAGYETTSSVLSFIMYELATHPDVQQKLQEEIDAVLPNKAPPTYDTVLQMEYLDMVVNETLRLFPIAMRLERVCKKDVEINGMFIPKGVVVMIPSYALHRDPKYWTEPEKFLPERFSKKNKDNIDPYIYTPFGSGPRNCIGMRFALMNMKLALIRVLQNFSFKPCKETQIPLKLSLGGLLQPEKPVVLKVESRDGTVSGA
Series [15] is described as follows: Stability in human plasma assessed as compound remaining after 30 mins. The class given is ADME, cell-free. Particulars: read-out: Stability.
The target of series [16] is T1, Nuclear factor erythroid 2-related factor 2 (Mus musculus). In words: Activation of NRF2 in mouse BV2 cells assessed as increase in HO1 protein expression at 3 uM incubated for 6 hrs by Western blot analysis. The class given is cell-based. Summed up:
as §1

Calls of active or inactive are those of the source. The calls are words filed in the database; no cut-off is given here.

Sequence of CYP2C19 (P33261 whole entry): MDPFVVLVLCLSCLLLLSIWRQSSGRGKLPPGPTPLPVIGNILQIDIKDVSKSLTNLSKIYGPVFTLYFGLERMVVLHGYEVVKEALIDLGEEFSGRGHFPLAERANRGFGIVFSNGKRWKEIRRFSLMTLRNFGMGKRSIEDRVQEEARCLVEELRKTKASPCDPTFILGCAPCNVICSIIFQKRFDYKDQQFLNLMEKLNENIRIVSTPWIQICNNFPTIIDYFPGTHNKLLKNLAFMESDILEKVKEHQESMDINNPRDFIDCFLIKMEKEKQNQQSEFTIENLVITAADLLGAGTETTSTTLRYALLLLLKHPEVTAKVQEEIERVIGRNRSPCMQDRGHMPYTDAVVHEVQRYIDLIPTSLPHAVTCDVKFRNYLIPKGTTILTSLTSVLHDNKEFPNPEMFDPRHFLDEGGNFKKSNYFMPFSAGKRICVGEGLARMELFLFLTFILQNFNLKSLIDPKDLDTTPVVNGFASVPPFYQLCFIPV

`CN1CCN(C(=O)COc2ccc(C(=O)/C=C/c3ccccc3C(F)(F)F)cc2)CC1.Cl`: the remaining at 0.5 h in series [1] is 16.1%; in series [5], 99.3%; in [15] it was above 100%. Further, the Activity result in series [2] is “Dose-dependent effect”; in series [10], “Dose-dependent effect”; in series [11], “Dose-dependent effect”; in [12] it was 100%; in series [13], “Dose-dependent effect”. Moreover, the Activity result in series [3] and in [16] was “Active” throughout. Also, the activity result was “Non-Toxic” in [4]; above 70% in series [6]; 79.3% in series [8]; 98.5% in series [9]; above 100% in [14]. In [7], the fold change (FC) is above 7.

For the origin of these results see ChEMBL document CHEMBL4312006, “A novel chalcone derivative as Nrf2 activator attenuates learning and memory impairment in a scopolamine-induced mouse model” (Eur J Med Chem, 2020).
